Assay outcomes as filed in PubChem BioAssay.
ASAP1 GAP inh: inhibitors of human ASAP1 ArfGAP activity; Q9ULH1; ASAP1-stimulated ARF1 GTP hydrolysis, GDP FP detection; inhibition, % at 16.5 µM; 360,000 compounds, 0.19% hits; AID 624377; in the data active = inhibition above about 25%;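 note: 0% = vehicle with enzyme and substrate and 100% = no enzyme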
ARFGAP1 inhibitor: inhibitors of rat ARFGAP1 | AID 651572 | Arfgap1-stimulated ARF1 GTP hydrolysis, GDP FP detection | inhibition, % at 16.5 µM | 360,000 compounds, 0.26% hits;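 active = inhibition above a per-plate limit, mean inhibition of low control wells plus 3 SD, cut at about 25% in these data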;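 note: 0% = DMSO wells with enzyme and 100% = wells lacking Arfgap1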
Target sequence (Q62848 1-136 limits assumed): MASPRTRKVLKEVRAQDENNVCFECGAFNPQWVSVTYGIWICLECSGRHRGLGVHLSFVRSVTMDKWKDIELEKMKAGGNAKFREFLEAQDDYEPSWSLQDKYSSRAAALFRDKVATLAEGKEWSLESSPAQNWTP
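System: truncated rat Arfgap1 GAP domain / Benchmarks: high control wells lacking Arfgap1, low control full reaction with DMSO / Times: compound-enzyme preincubation 20 min, reaction 120 min, detection 60 min, 25 °C / Repeats: one replicate per compound / Also added: human ARF1(Δ1-17)-GTP substrate / Measured by: Tracer-displacement fluorescence polarization with EDTA stop, 620/688 nm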
esBAF inh: inhibitors of esBAF chromatin remodeling in mouse ES cells; AID 602393; reporter increase, % at 12.5 µM; Bmi1-luciferase knock-in reporter, 24 h; 100% = twice the neutral-well signal; 350,000 compounds, 2% hits; in the data active = activation above about 40%; inconclusive = no clear call, values can overlap the other calls;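 note: 0% = median of the plate's neutral control wells and 100% = double that signal; a rise in the Bmi1 reporter signal indicates esBAF inhibition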
SMARCA2 activ: SMARCA2 function activation, primary screen. MG213 cells, MMTV-luciferase reporter, dexamethasone, overnight. activation, % at 9.1 µM. 370,000 compounds, 1% hits. AID 652017; in the data active = activation above about 7.8%;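 note: 0% = vehicle wells and 100% = reference activator wells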
SMARCA2 conf: SMARCA2 activation, confirmation screen. activation, % at 9.1 µM. shares compounds with SMARCA2 activ. 3,500 compounds, 30% hits. MG213 cells, MMTV-luciferase with dexamethasone, luminescence, overnight; MG213 cells expressing E1A, Rb sequestered; DMSO wells 0%, reference activator 100%;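 active = activation above its plate's cutoff, the mean activation of tested wells plus 3 SD, cut at about 7.9% in these data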
GAL4-VP16 Luc: GAL4-VP16 reporter activation counter-screen | shares compounds with SMARCA2 activ | HEK293 GAL4-VP16 pG5luc reporter, luciferase luminescence; scaled: DMSO wells 0%, SAHA wells 100% | activation, % at 9.1 µM | 3,500 compounds, 41% hits | AID 686939;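 active = activation above the solvent-only control well mean plus 3 SD, averaged across control plates, cut at about 5.2% in these data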
* marks the source's active call; other numbers are inactive results; ? = inconclusive; nt = no result given. Shown are actives, neighbours in structure and some others; about 2.6% of the full set was active somewhere.

SMILES | ASAP1 GAP inh | ARFGAP1 inhibitor | esBAF inh | SMARCA2 activ | SMARCA2 conf | GAL4-VP16 Luc
CCOc1ccc(CNC(=O)CN2C(=O)CSc3ccc(S(=O)(=O)N4CCOCC4)cc32)cc1OC | 3 | -2 | -3 | 8.8* | -6 | 0
CC=Cc1ccc2n(c1=O)C[C@H]1[C@H](CO)[C@@H](C(=O)NCc3ccccc3)[C@@H]2N1C (mixture of isomers) | nt | nt | -6 | nt | nt | nt
C[C@H]1CN([C@@H](C)CO)C(=O)Cc2cc(NS(=O)(=O)c3cn(C)cn3)ccc2O[C@@H]1CN(C)C(=O)NC1CCCCC1 | nt | nt | 0 | nt | nt | nt
COC(=O)c1ccc(NC(=S)NC2c3ccccc3CC2O)cc1 (stereo not drawn) | -6 | -8 | nt | 8.3* | 4 | 0
C[C@H](CO)N1C[C@H](C)[C@H](CN(C)Cc2cccc(F)c2)Oc2ncc(C#C[C@@H](C)O)cc2C1=O | nt | nt | -1 | nt | nt | nt
CN(C)c1nn2c(-c3ccccc3)nnc2o1 | -5 | 1 | -2 | 8.8* | 0 | 3
c1ccc2c(c1)COc1c3cc4c(cc3nn1-2)OCO4 | -13 | 6 | 25 | 9.5* | 15* | 11*
CO[C@@H]1CN(C)C(=O)c2cc(NC(C)=O)ccc2OC[C@H](C)N(Cc2ccc(F)cc2)C[C@@H]1C | nt | nt | 2 | nt | nt | nt
COc1ccc(NC(=O)O/N=C/c2ccccc2Cl)cc1 | 6 | 7 | nt | 10* | 4 | 3
CCC(=O)Nc1ccc2c(c1)OC[C@@H](C)N(Cc1ccccc1OC)C[C@@H](C)[C@@H](OC)CN(C)C2=O | nt | nt | -3 | nt | nt | nt
C[C@@H]1CCCCO[C@H](CN(C)C(=O)Nc2ccc3c(c2)OCO3)[C@H](C)CN([C@@H](C)CO)C(=O)c2cc(NS(=O)(=O)c3cn(C)cn3)ccc2O1 | nt | nt | -7 | nt | nt | nt
CC(C)C[C@@H](CSc1ccc(Br)cc1)N1CCN(C)CCC1=O | 13 | 11 | 44* | 8.2* | 9.0* | 9.2*
COc1cccc(C(=O)Nc2ccc3c(c2)C(=O)N(C)C[C@@H](OC)[C@@H](C)CN(C(=O)C2CCCC2)[C@@H](C)CO3)c1 | nt | nt | -3 | nt | nt | nt
CCNC(=O)[C@@H]1[C@@H](CO)[C@@H]2Cn3c(ccc(-c4ccccc4)c3=O)[C@@H]2N1C(=O)C1CC1 | nt | nt | -3 | nt | nt | nt
COC(=O)C(Sc1nc(C)cc(C)c1C#N)c1ccccc1 (stereo not drawn) | -16 | 7 | -4 | -1 | nt | nt
CCc1cccc(C)c1NC(=O)C1CCCO1 (stereo not drawn) | 7 | -2 | -10 | 0 | nt | nt
O=c1[nH]c2ccccc2nc1-c1cccs1 | -2 | 5 | 68* | 8.2* | 8.6* | 4
CCCNC(=O)N1C[C@@H](O)COC[C@H]2O[C@H](CC(=O)NCc3ccncn3)CC[C@@H]21 | nt | nt | -2 | nt | nt | nt
CCc1ccc2cc(C)cc(C)c2n1 | -7 | 15 | 0 | 2 | nt | nt
Cc1cnc(NC(=O)Cc2ccc(S(=O)(=O)N3CCOCC3)s2)s1 | 7 | -5 | nt | 0 | nt | nt
CCN(CC)C(=S)SSC(=S)N(CC)CC | 11 | 11 | 7 | 9.2* | -9 | 7.0*
O=c1c2ccccc2sc2ccc(NCCCN3CCOCC3)cc12 | 15 | 1 | 10 | 7 | nt | nt
Fc1ccc(-c2nc3c(Cl)cc(C(F)(F)F)cn3c2Cc2ccccc2)cc1 | -4 | -3 | 10 | 3 | nt | nt
Cc1ccc(C(=O)CCC(=O)OCC(=O)NNC(=O)c2ccc([N+](=O)[O-])cc2)cc1 | 4 | 11 | -4 | 9.3* | 0 | 1
COc1ccc(Cn2cc(C(=O)c3ccccc3)c(=O)c3cc(OC)ccc32)cc1 | 1 | -7 | -7 | 8.9* | -2 | 0
SMILES | ASAP1 GAP inh | ARFGAP1 inhibitor | esBAF inh | SMARCA2 activ | SMARCA2 conf | GAL4-VP16 Luc
CC(=O)c1ccc(N=C2C(=O)Nc3ccccc32)cc1 | 4 | -6 | 3 | -2 | nt | nt
Nc1cc(C2CCCC2)nn1-c1ccccc1 | -12 | 2 | 36 | 9.0* | 18* | 5
CC(C)C(=O)Nc1sc2c(c1C#N)CCCCC2 | -12 | 1 | 50* | 12* | 2 | 2
Cc1noc(C)c1NC(=O)N(C)C[C@H]1Oc2ccc(NC(=O)Nc3cccc4ccccc34)cc2C(=O)N([C@@H](C)CO)C[C@@H]1C | nt | nt | -2 | nt | nt | nt
C=CCN=Cc1c(C)[nH]n(-c2ccccc2)c1=O | -5 | 17 | nt | 8.5* | 1 | 6.2*
C=CCn1c(-c2ccccc2)c[nH]c1=S | 5 | -15 | 64* | 13* | 5 | 6.0*
